Consider 24 compounds from PubChem BioAssay.

Experiment [1] in a line: S. cerevisiae growth inhibition in permissive medium (OD615), pilot counter-assay for S. cerevisiae lifespan shortening project, permissive growth control (AID 705;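 active = growth inhibition above 25% in both replicates, a cutoff set 3 SD above the mean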). Particulars: OD615, 24 h, at 10 µM, stronger effect = higher value. In short, it runs like this: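 Timing: 24 h exposure, 30 °C / Material: Saccharomyces cerevisiae strain carrying genetically modified DeaD replicative-lifespan system / Signal: OD at 615 nm / Compound: 10 µM single dose, 0.25% DMSO / Medium: SC raffinose/galactose permissive medium / Evaluation: reduction in yeast growth (OD615)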

Experiment [2] can be described thus: S. cerevisiae growth inhibition in restrictive medium, OD615, pilot screen, restrictive growth control, yeast lifespan reduction project (AID 706;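 active = growth inhibition above a set limit, 3 SD over mean compound inhibition, in both replicates, cut at about 43% in these data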;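 also: modified DeaD lifespan yeast strain shifted to restrictive glucose medium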). Particulars: OD615, 48 h, at 10 µM, stronger effect = higher value. In a few lines: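 System: Engineered S. cerevisiae DeaD strain | Detection: OD615 | Buffer or medium: CSMM-D glucose medium | Doses: 10 µM compound, 0.25% DMSO | Timing: 4 h pre-growth plus 48 h compound exposure, 30 °C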

Experiment [3] can be described thus: doxorubicin toxicity protection in MRP-1 cells – H69AR cells, CellTiter-Glo, duplicate, MRP-1 activator project, pilot screen (AID 807;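 active = viability increase at or above a cutoff of the median across tested compounds plus 3 SD, cut at about 8.5% in these data, passing the limit was not always enough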;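 also: compound pretreatment 18-22 h then 72 h combined with doxorubicin; 0% = doxorubicin alone and 100% = vehicle without doxorubicin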). Particulars: H69AR viability with doxorubicin, CellTiter-Glo luminescence; at 10 µM; stronger effect = higher value. Background: ATP-based viability assays read luminescence as a measure of living cells.
Experiment [4] is described as follows: viability of HCT116 without oncogenic beta-catenin – human colon tumor cells, pilot screen (AID 823;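 active = cell viability at or below a set limit in both duplicate runs, the limit being the all-compound median minus 4 SD, cut at about 23% in these data, passing the limit was not always enough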;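 also: 0% = wells killed by 20 µM Hyamine and 100% = untreated DMSO cell wells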). Particulars: HCT116 beta-catenin knockout viability, CellTiter-Glo, 60 h; at 10 µM; stronger effect = lower value.
Experiment [5] in a line: viability of PTEN-null HCT116 cells – cell-based, HCT116 clonal line, CellTiter-Glo, pilot screen (AID 824;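 active = viability at or below 27.92% in each of two runs, the all-compound median minus 4 SD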;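 also: 0% = 20 µM Hyamine control and 100% = vehicle cell control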). Particulars: HCT116 PTEN-deleted viability, 60 h, at 10 µM, stronger effect = lower value.
Experiment [6] in a line: RAM pathway blockade in budding yeast – dse1pr::URA3 reporter, 5-FOA selection, pilot screen (AID 869;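 active = inhibition over a set limit, the all-compound mean plus 3 SD, in both replicate runs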;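 also: 0% = DMSO wells with no growth and 100% = 10 µM 1-NA-PP1 with full growth; RAM network block rescues cells from 5-FOA so hits raise OD615 growth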). Particulars: S. cerevisiae dse1pr::URA3 5-FOA growth, OD615, 2 d; at 10 µM; stronger effect = higher value; strain carries analog-sensitive mutant Cbk1 kinase.
Experiment [7] in a line: RAM signaling pathway blockade in yeast – S. cerevisiae, Pdr1DBD-CYC8 efflux-inhibited sensitized strain, primary screen (AID 1298).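 Also: 0% = DMSO untreated cells without growth and 100% = 10 µM 1-NA-PP1 full growth; higher means more yeast growth rescued from 5-FOA killing.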 Particulars: S. cerevisiae cbk1-as DSE1-URA3 strain, 5-FOA growth OD615, 2 d; at 50 µM; stronger effect = higher value.

Unmarked numbers belong to inactive results. Inconclusive results are not listed. Active and inactive are the calls of the source.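 The calls were made as follows, unless noted: active = RAM network inhibition above 8.4% in each of two replicates, 3 SD over the compound average; inconclusive = above 8.4% inhibition in only one replicate; inactive = 8.4% inhibition or less in each replicate.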

With `COC1=C(OC)c2ccccc2C(C(=O)O)N/C1=C(/C)Nc1ccncc1` (stereo not drawn), the growth inhibition in experiment [1] was -5.63%; in experiment [2], -2.54%. The viability increase in experiment [3] was -0.91%. Also, the viability (as a rule, a read-out of living cells in per cent, often relative to untreated cells) in experiment [4] is 94.7%; in experiment [5], 91.5%. Also, the inhibition (as a rule, the relative decrease from the control value, in per cent) in experiment [6] was 1.11%. Moreover, the RAM network inhibition in experiment [7] is -1.82%.

Turning to `COc1ccc(CC(=O)Nc2oc(-c3ccccc3)c(-c3ccccc3)c2C#N)cc1OC`, the results for the growth inhibition in experiment [1] and in experiment [2] were -6.81% and -2.63%, respectively. In addition, the viability increase in experiment [3] is -0.77%. The viability in experiment [4] is 76.9%; in experiment [5], 68.2%. Besides, the inhibition in experiment [6] was 1.75%. In addition, the RAM network inhibition in experiment [7] is 8.44%.

Consider `C=CCc1cccc2cc(C(=O)N(C)C)c(=O)oc12`, for which the growth inhibition in experiment [1] is -7.92%; in experiment [2] it was -6.08%. Besides, in experiment [3], the viability increase is -1.06%. For the same compound, the viability was 105% in experiment [4] and 93.8% in experiment [5]. For the same compound, the inhibition in experiment [6] is 1.53%. The RAM network inhibition in experiment [7] is 2.04%.

Regarding `CC(=O)Nc1c2c(nn1-c1cccc(Cl)c1)CS(=O)C2` (stereo not drawn), the growth inhibition in experiment [1] was 3.89%; in experiment [2], -5.49%. Also, in experiment [3], the viability increase is -0.33%. Besides, the viability in experiment [4] is 94.1%; in experiment [5], 100%. Also, the inhibition in experiment [6] was 1.38%. Besides, the RAM network inhibition in experiment [7] was 0.11%.

As for `COCCNS(=O)(=O)c1ccc(C2CNC(=O)C2)cc1` (stereo not drawn), the figures for the growth inhibition in experiment [1] and in experiment [2] were -7.18% and -6.89%, respectively. Moreover, the viability increase in experiment [3] is -1.08%. Also, the viability in experiment [4] was 110%; in experiment [5] it was 104%. In addition, in experiment [6], the inhibition is 2.2%. Also, the RAM network inhibition in experiment [7] is -1.51%.

Regarding `O=C(Cc1cccs1)NCCn1ccc2ccccc21`, the growth inhibition in experiment [1] was -14.2%; in experiment [2], -11.5%. In addition, the viability increase in experiment [3] was -1.16%. For the same compound, the results for the viability in experiment [4] and in experiment [5] were 90.3% and 87.1%, respectively. For the same compound, the inhibition in experiment [6] is 0.32%. In addition, the RAM network inhibition in experiment [7] was 9.88%.

`COc1ccc(C(=O)Nc2ccc(S(=O)(=O)N3CCCCC3C)cc2)c(OC)c1OC` (stereo not drawn): the growth inhibition is -3.56% in experiment [1] and -3.8% in experiment [2]. In experiment [3], the viability increase was -0.18%. The viability in experiment [4] was 91.2%; in experiment [5], 96.1%. Besides, in experiment [6], the inhibition is 0.03%. The RAM network inhibition in experiment [7] is 1.24%.

Take `Cc1cc2cc(CNS(=O)(=O)c3ccccc3)ccc2n1C`: the growth inhibition is -4.47% in experiment [1] and 3.34% in experiment [2]. The viability increase in experiment [3] was -1.48%. Besides, the figures for the viability in experiment [4] and in experiment [5] were 85.2% and 86.2%, respectively. Further, the inhibition in experiment [6] was 0.71%. Further, the RAM network inhibition in experiment [7] was 2.49%.

With `CCOc1ccccc1NC(=O)CN(c1cc(C)cc(C)c1)S(=O)(=O)c1c(C)noc1C`, the growth inhibition in experiment [1] was -22.6%; in experiment [2] it was -12.1%. Further, the viability increase in experiment [3] is -1.39%. For the same compound, the viability in experiment [4] is 106%; in experiment [5], 95.1%. For the same compound, the inhibition in experiment [6] was 1.51%. The RAM network inhibition in experiment [7] is 1.81%.

`Cc1cccc(C2Nc3ccccc3C(=O)N2CCc2ccccc2)n1` (stereo not drawn): the growth inhibition is -10.1% in experiment [1] and -2.82% in experiment [2]. For the same compound, the viability increase in experiment [3] is -2.91%. For the same compound, the viability in experiment [4] is 78.3%; in experiment [5] it was 73.5%. For the same compound, the inhibition in experiment [6] was 2.09%. Further, the RAM network inhibition in experiment [7] was 7.42%.

As for `Cc1ccc2oc(=O)c3cc(C(=O)NCCN4CCN(C)CC4)sc3c2c1`, the growth inhibition in experiment [1] is -0.32%; in experiment [2] it was -8.46%. Moreover, in experiment [3], the viability increase was -1.81%. Further, the figures for the viability in experiment [4] and in experiment [5] were 85.5% and 83.5%, respectively. In experiment [6], the inhibition was 0.16%. For the same compound, the RAM network inhibition in experiment [7] is 0.45%.

In the case of `COc1ccc(CNC(=O)c2onc(C)c2Cl)cc1`, the growth inhibition in experiment [1] was -14.2%; in experiment [2], -17.2%. The viability increase in experiment [3] was -1.96%. Also, the viability in experiment [4] is 96%; in experiment [5], 93.7%. Also, the inhibition in experiment [6] was 2.31%. The RAM network inhibition in experiment [7] was 4.91%.

On to `O=C(CCCc1ccccc1)NCCN1CCOCC1`, for which the figures for the growth inhibition in experiment [1] and in experiment [2] were -12.1% and -5.57%, respectively. Besides, the viability increase in experiment [3] was 1.56%. Further, the viability is 104% in experiment [4] and 97.9% in experiment [5]. In addition, the inhibition in experiment [6] is 0.795%. For the same compound, in experiment [7], the RAM network inhibition is 2.4%.

Turning to `COc1ccc(C(c2sc3ncnn3c2O)N2CC(C)OC(C)C2)cc1OC` (stereo not drawn), the growth inhibition in experiment [1] is 0.335%; in experiment [2], -6.37%. Further, the viability increase in experiment [3] was -1%. For the same compound, the viability in experiment [4] is 102%; in experiment [5] it was 87.3%. The inhibition in experiment [6] was 0.55%. The RAM network inhibition in experiment [7] was 0.12%.

Turning to `COc1ccc(-c2nc(CS(=O)CC(=O)NCc3cccnc3)c(C)o2)cc1OC` (stereo not drawn), the results for the growth inhibition in experiment [1] and in experiment [2] were -1.92% and -2.94%, respectively. For the same compound, the viability increase in experiment [3] was -2.64%. In addition, the viability in experiment [4] is 99.5%; in experiment [5], 94.8%. In experiment [6], the inhibition is 1.42%. Besides, the RAM network inhibition in experiment [7] was 0.68%.

As for `Cc1cccc(NC(=O)c2cccnc2)c1`, the figures for the growth inhibition in experiment [1] and in experiment [2] were -3.06% and 4.14%, respectively. In experiment [3], the viability increase is 1.56%. For the same compound, the viability in experiment [4] was 97.2%; in experiment [5] it was 96.5%. Further, the inhibition in experiment [6] was 0.405%. Further, the RAM network inhibition in experiment [7] was 5.69%.

`CC(=O)N(c1c(C)n(C)n(-c2ccccc2)c1=O)C1(C(=O)NC2CCCC2)CCCCC1`: the results for the growth inhibition in experiment [1] and in experiment [2] were -1.1% and -19%, respectively. In addition, the viability increase in experiment [3] is -1.56%. For the same compound, the viability is 95.1% in experiment [4] and 95.8% in experiment [5]. Further, the inhibition in experiment [6] is 0.27%. Moreover, the RAM network inhibition in experiment [7] is -1.24%.

Regarding `Cn1c(=O)c2c(nc(N3CCCCCC3)n2CCSc2nc3ccccc3o2)n(C)c1=O`, the figures for the growth inhibition in experiment [1] and in experiment [2] were -6.38% and -18.4%, respectively. Besides, in experiment [3], the viability increase is -6.62%. The viability in experiment [4] is 80.4%; in experiment [5] it was 83%. The inhibition in experiment [6] is 1.14%. Also, the RAM network inhibition in experiment [7] was 2.45%.

As to `COc1ccc2c(c1)C(=O)CC(c1ccccc1F)O2` (stereo not drawn), the growth inhibition in experiment [1] was -12%; in experiment [2] it was -1.22%. Besides, the viability increase in experiment [3] is -3.63%. Also, the viability in experiment [4] is 65.4%; in experiment [5], 74.3%. The inhibition in experiment [6] was 1.22%. In addition, the RAM network inhibition in experiment [7] was 5.83%.

Consider `COCCN1C(=O)c2ccccc2C(C(=O)NCCN(C)C)C1c1ccc(F)cc1` (stereo not drawn), for which the growth inhibition in experiment [1] was -15%; in experiment [2], -19.9%. Further, the viability increase in experiment [3] was -1.59%. The viability in experiment [4] is 92.1%; in experiment [5], 98.4%. Besides, the inhibition in experiment [6] is 1.89%. Further, the RAM network inhibition in experiment [7] was 2.13%.

For the compound `CCN(CC)CCCNC(=O)c1cc2c(-c3ccc(Cl)cc3)nn(C)c2s1`, the growth inhibition in experiment [1] was 0.63%; in experiment [2], 17.3%. Further, the viability increase in experiment [3] is -8.12%. Moreover, the viability in experiment [4] is 1.68% (active); in experiment [5], 1.82% (active). In addition, the inhibition in experiment [6] was -0.18%. Also, the RAM network inhibition in experiment [7] was -0.36%.

Take `COCCn1c(SCCN2CCOCC2)nc2c1c(=O)[nH]c(=O)n2C`: the growth inhibition in experiment [1] is -0.205%; in experiment [2], -4.84%. Also, the viability increase in experiment [3] is 0.95%. Moreover, the viability in experiment [4] is 104%; in experiment [5], 101%. Moreover, in experiment [6], the inhibition is 1.45%. Moreover, in experiment [7], the RAM network inhibition is 5.47%.

With `COc1ccc(NC(=O)CCS(=O)(=O)c2cccc3nonc23)c(OC)c1`, the results for the growth inhibition in experiment [1] and in experiment [2] were -4.67% and -11.7%, respectively. In addition, the viability increase in experiment [3] is -2.54%. Besides, the viability was 96.2% in experiment [4] and 93.8% in experiment [5]. Also, the inhibition in experiment [6] is 0.51%. For the same compound, the RAM network inhibition in experiment [7] is 2.06%.

Turning to `N#Cc1c(NC(=O)c2cc(C3CC3)on2)sc2c1CCC2`, the results for the growth inhibition in experiment [1] and in experiment [2] were -1.24% and 5.11%, respectively. In experiment [3], the viability increase is -5.36%. The viability in experiment [4] was 38.9%; in experiment [5] it was 34.1%. In addition, the inhibition in experiment [6] was 3.44%. Further, the RAM network inhibition in experiment [7] is -1.72%.
